The results in this text go back to PMC7111758 (Tetrahedron, 2019).

Some results are limits rather than exact numbers.

Data set [1] has as its system human cytomegalovirus (HCMV) strain Davis. Nature of the data set: Antiviral assay, virus-induced cytopathic effect in HEL cells, HCMV Davis. The class given is cell-based. The conditions noted are these: Human betaherpesvirus 5, HEL, read-out: Antiviral activity - EC50 HCMV Davis.
The test system of data set [2] is adenovirus-2. The data set is described as follows: Antiviral assay, virus-induced cytopathic effect, adenovirus-2. The format is cell-based. The settings on record: for EC50: Human mastadenovirus C, read-out: Antiviral activity - EC50 Adeno-2. For orientation: Cytopathic effects are the visible damage that an infection or toxin causes in cultured cells.
Data set [3] deals with HEL cells. Nature of the data set: Cytotoxicity, microscopically detectable alteration of cell morphology. The class given is cell-based, human. The conditions noted are these: for Cytotoxicity MCC (minimum cytotoxic concentration): microscopically detectable alteration of cell morphology.
The test system of data set [4] is varicella-zoster virus (VZV) strain Oka (TK+). Nature of the data set: microbe, parasite or virus in culture. The settings on record: Human alphaherpesvirus 3, HEL, read-out: Antiviral activity - EC50 VZV Oka (TK+). The format is cell-based.
Data set [5] has as its system vaccinia virus (VACV). The data set is described as follows: microbe, parasite or virus in culture. The format is cell-based. The conditions noted are these: for EC50: Orthopoxvirus vaccinia, HEL, read-out: Antiviral activity - EC50 VACV.
The test system of data set [6] is herpes simplex virus type 2 (HSV-2) strain G. Nature of the data set: Antiviral assay, virus-induced cytopathic effect in HEL cells, HSV-2 G. The format is cell-based. The conditions noted are these: Human alphaherpesvirus 2, HEL, read-out: Antiviral activity - EC50 HSV-2 G (TK+).
The nature of data set [7]: Cytostatic activity, inhibition of HEL cell growth. The format is cell-based. The settings on record: human, HEL cells. In outline:
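HEL cells seeded at 5 × 10^3 cells/well, allowed to proliferate 24 h, then given medium with different concentrations of test compound. After three days at 37 °C, cell number counted with a Coulter counter. CC50 is the concentration reducing proliferation by 50% relative to untreated control cell counts.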

The test system of data set [8] is human cytomegalovirus (HCMV) strain AD-169. The data set is described as follows: Antiviral assay, virus-induced cytopathic effect in HEL cells, HCMV AD-169. The settings on record: HCMV replication; compared with reference drug ganciclovir. The class given is cell-based.

For orientation: EC50 means the concentration at which the effect is half-maximal. On to `CCOC(=O)C(C)NP(=O)(COC(CF)CN1CN2C=C(c3ccccc3)NC2=NC1=O)NC(C)C(=O)OCC` (centres unmarked) [19a, Diethyl 2,2'-(((((1-fluoro-3-(2-oxo-7-phenyl-2,8-dihydroimidazo[1,2-a][1,3,5]triazin-3(4H)-yl)propan-2-yl)oxy)methyl)phosphoryl)bis(azanediyl))-dipropionate], for which the half-maximal effective concentration (EC50) in data set [1], in data set [2], in data set [4], in data set [5] and in data set [6] was > 100 µM in each case. Also, the “Cytotoxicity MCC (minimum cytotoxic concentration)” value (“Cytotoxicity MCC” for short) in data set [3] was >100 µM.

Usually CC50 stands for the concentration giving 50% cytotoxicity. A high value points to lower toxicity to the cells. Take `Nc1ccn(C[C@@H](CO)OCP(=O)(O)O)c(=O)n1` [CDV, cidofovir, reference compound]: the EC50 in data set [1] was found to be 0.73 ± 0.31 µM; in data set [2], 8.3 ± 2.1 µM; in data set [5], 26 ± 12 µM; in data set [6], 1.3 ± 0.4 µM. Moreover, the CC50 at 3 days in data set [7] was > 300 µM. Besides, in data set [3], the “Cytotoxicity MCC” value is >300 µM.

`Nc1nc(O)c2ncn(COC(CO)CO)c2n1` [GCV, ganciclovir, reference compound]: the EC50 is 3 ± 2.7 µM in data set [1], > 100 µM in data set [5] and 0.03 µM in data set [6]. In data set [7], the CC50 at 3 days is > 350 µM. The “Cytotoxicity MCC” value in data set [3] was >350 µM.

For the molecule `Nc1nc2c(ncn2COCCO)c(=O)[nH]1` [ACV, acyclovir, reference compound], the CC50 at 3 days in data set [7] is > 440 µM. Further, the “Cytotoxicity MCC” value in data set [3] was >440 µM. In addition, the EC50 in data set [5] was > 250 µM; in data set [6], 0.21 ± 0.12 µM.

Consider `Nc1ncn(CC(OCP(=O)(O)O)C(F)(F)F)c(=O)n1` (centres unmarked) [compound 25, {[(3-(4-Amino-2-oxo-1,3,5-triazin-1(2H)-yl)-1,1,1-trifluoropropan-2-yl)oxy]methyl}phosphonic acid], for which the EC50 in data set [1], in data set [2], in data set [4], in data set [5] and in data set [6] was > 100 µM each time. The “Cytotoxicity MCC” value in data set [3] was >100 µM.

Regarding `CC(=O)O.NC1=NC(=O)N(CC(O)C(F)(F)F)CN1` (centres unmarked) [compound 23, 6-Amino-4-oxo-3-(3,3,3-trifluoro-2-hydroxypropyl)-1,2,3,4-tetrahydro-1,3,5-triazin-1-ium acetate], the EC50 in data set [1], in data set [2], in data set [4], in data set [5] and in data set [6] was > 100 µM each time. Besides, in data set [3], the “Cytotoxicity MCC” value was >100 µM.

For `NC1=NC(=O)N(C[C@@H](CF)OCP(=O)(O)O)CN1` [compound 13, (S)-1-[3-Fluoro-2-(phosphonomethoxy)propyl]-5,6-dihydro-5-azacytosine], the EC50 in data set [1], in data set [2], in data set [4], in data set [5] and in data set [6] was > 100 µM throughout. For the same molecule, the “Cytotoxicity MCC” value in data set [3] is >100 µM.

For `O=c1[nH]c(=O)n([C@H]2C[C@H](O)[C@@H](CO)O2)cc1/C=C/Br` [BVDU, brivudine, reference compound], in data set [7], the CC50 at 3 days is > 300 µM. For the same molecule, the “Cytotoxicity MCC” value in data set [3] is >300 µM. Besides, the values for the EC50 in data set [4], in data set [5] and in data set [6] were 0.023 ± 0.021 µM, 11.3 ± 6.4 µM and 123 ± 26 µM, respectively.

`Nc1ncn(CC(O)C(F)(F)F)c(=O)n1` (centres unmarked) [compound 22, 4-Amino-1-(3,3,3-trifluoro-2-hydroxypropyl)-1,3,5-triazin-2(1H)-one]: the EC50 is 200 ± 17.8 µM in data set [1]; 268 ± 178 µM in data set [2]; 40.6 ± 11.7 µM in data set [4]; > 446 µM in data set [5]; 230 ± 29 µM in data set [6]. Moreover, the CC50 at 3 days in data set [7] was > 446 µM. Further, the “Cytotoxicity MCC” value in data set [3] is >446 µM.

`CCOC(=O)C(C)NP(=O)(COC(CF)CN1CN2C=C(c3ccc(OC)cc3)NC2=NC1=O)NC(C)C(=O)OCC` (centres unmarked) [19c, Diethyl 2,2'-(((((1-fluoro-3-(7-(4-methoxyphenyl)-2-oxo-2,8-dihydroimidazo[1,2-a][1,3,5]triazin-3(4H)-yl)propan-2-yl)oxy)methyl)phosphoryl)bis(azanediyl))-dipropionate]: the EC50 in data set [1], in data set [2], in data set [4], in data set [5] and in data set [6] was > 100 µM each time. In addition, in data set [3], the “Cytotoxicity MCC” value was >100 µM.

As for `CC(C)OP(=O)(CO[C@H](CF)Cn1cnc(N)nc1=O)OC(C)C` [8a, Diisopropyl (S)-{[(1-(4-amino-2-oxo-1,3,5-triazin-1(2H)-yl)-3-fluoropropan-2-yl)oxy]methyl}phosphonate], the EC50 was 7.9 ± 5.5 µM in data set [1]; > 100 µM in data set [2]; 11.7 ± 4 µM in data set [4]; > 100 µM in data set [5]; 17.5 ± 10.6 µM in data set [6]. In data set [8], the “EC50 against HCMV relative to ganciclovir” value is reported as “about three times higher”. For the same molecule, the CC50 at 3 days in data set [7] is > 100 µM. Moreover, in data set [2] (in words), the activity against adenoviruses result is “inactive”. Further, the “Cytotoxicity MCC” value in data set [3] is >100 µM. Also, the “cytotoxicity for HEL cells” value in data set [3] (no cytotoxicity up to the highest concentration tested) was > 100 µM. Also, in data set [5], the “activity against vaccinia virus (poxvirus)” value was “inactive”.

Turning to `CCOC(=O)C(C)NP(=O)(COC(CF)CN1CN2C=C(c3ccc([N+](=O)[O-])cc3)NC2=NC1=O)NC(C)C(=O)OCC` (centres unmarked) [19b, Diethyl 2,2'-(((((1-fluoro-3-(7-(4-nitrophenyl)-2-oxo-2,8-dihydroimidazo[1,2-a][1,3,5]triazin-3(4H)-yl)propan-2-yl)oxy)methyl)phosphoryl)bis(azanediyl))-dipropionate], the EC50 in data set [1], in data set [2], in data set [4], in data set [5] and in data set [6] was > 100 µM each time. In data set [3], the “Cytotoxicity MCC” value was >100 µM.

`Nc1ncn(C[C@@H](CF)OCP(=O)(O)O)c(=O)n1` [compound 9, (S)-{[1-(4-Amino-2-oxo-1,3,5-triazin-1(2H)-yl)-3-fluoropropan-2-yl]oxymethyl}phosphonic acid]: the EC50 in data set [1], in data set [2], in data set [4], in data set [5] and in data set [6] was > 100 µM each time. Further, the “Cytotoxicity MCC” value in data set [3] is >100 µM.
